Measured values reported in publication PMC4049353 (Steroids, 2014).
Several values for one entry are separate records, joined by “and”; a condition that tells them apart may be missing. Equal entries are not always repeated.

Experiments:
[1] = test system: TNFα-induced NF-κB activation; experiment: suppression of TNFα-induced NF-κB activation in HEK-Blue CD40L sensor cells; type: cell-based, human; details: for IC50: Homo sapiens, HEK-Blue, 20 h, read-out: TNFα, IC50; for rRBATNFα: relative potency from TNFα IC50, DEX = 100
In short: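 Cells used: HEK293 stably expressing human CD40 and an NF-κB/AP-1-inducible SEAP, seeded at about 5 × 10⁴ cells/well in 1% FBS DMEM. TNFα (3 ng/mL) added with test compound at 0, 0.01, 0.1, 1.0, 10, 100 or 1000 nM; incubated 20 h at 37°C, 5% CO₂. SEAP quantified with QUANTI-Blue at 620–655 nm. Five independent experiments, triplicates or quadruplicates. Percent suppression fitted to a Hill equation (bottom zero; shared Emax and nH).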

[2] = test system: CD40L-induced NF-κB activation; experiment: suppression of CD40L-induced NF-κB activation in HEK-Blue CD40L sensor cells; type: cell-based, human; details: for IC50: Homo sapiens, HEK-Blue, 30 h, read-out: CD40L, IC50; for CD40L/TNFα pot.: potency ratio of CD40L assay vs TNFα assay; for rRBACD40L: relative potency from CD40L IC50, DEX = 100
In short: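 Reporter HEK293 cells (human CD40; NF-κB/AP-1-driven SEAP) at about 5 × 10⁴ cells/well in 1% FBS DMEM. Stimulated with CD40L (CD154, 25 ng/mL) plus test compound at 0–1000 nM (10-fold steps) for 30 h at 37°C, 5% CO₂. SEAP read by QUANTI-Blue at 620–655 nm. Five independent experiments in triplicate or quadruplicate. Percent suppression vs stimulation alone fitted to a Hill model (bottom fixed at zero; Emax and nH shared).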

[3] = target: glucocorticoid receptor (GR); details: cited from earlier work; for Kd: read-out: Kd,lit, consensus average of published GR binding values; for rRBAlit: relative receptor binding affinity, DEX = 100
CD40 (Homo sapiens) = CD40 (Homo sapiens) (UniProt P25942); details: cited from earlier work
Chain of UniProt P25942 (P25942 21-277): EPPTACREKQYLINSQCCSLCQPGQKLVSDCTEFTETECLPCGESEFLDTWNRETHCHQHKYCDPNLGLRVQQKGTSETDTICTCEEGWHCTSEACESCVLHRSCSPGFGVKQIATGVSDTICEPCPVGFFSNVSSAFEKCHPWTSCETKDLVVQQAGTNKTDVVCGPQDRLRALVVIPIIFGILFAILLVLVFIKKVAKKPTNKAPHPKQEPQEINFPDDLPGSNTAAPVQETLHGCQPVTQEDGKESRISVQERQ

[4] = test system: NF-κB activation in HEK-Blue CD40L sensor cells; experiment: ligand-induced NF-κB activation of HEK-Blue CD40L sensor cells; type: cell-based, human; details: one-site specific binding model
In short: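 HEK293 cells stably carrying human CD40 and a SEAP reporter under the IFN-β minimal promoter with five NF-κB and five AP-1 sites. Grown in DMEM (4.5 g/L glucose, 10% FBS, 2 mM L-glutamine), then resuspended in 1% FBS medium. Stimulated with FLAG-tagged TNFα or CD40L (CD154) over a concentration series. SEAP measured with QUANTI-Blue at 620–655 nm; data fitted with a one-site specific binding model.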

CD40 = details: read-out: Kd CD40L – CD40; cell-free binding; cited from earlier work
TNF-R1 = details: read-out: Kd TNFα – TNF-R1; cell-free binding; cited from earlier work

Chain of CD40L (P29965 113-261): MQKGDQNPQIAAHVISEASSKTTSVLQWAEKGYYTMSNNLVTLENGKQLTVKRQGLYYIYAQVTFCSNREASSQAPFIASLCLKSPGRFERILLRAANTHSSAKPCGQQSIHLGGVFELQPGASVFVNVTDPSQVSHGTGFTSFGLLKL

| IC50 [1] [nM] | IC50 [2] [nM] | Compound | rRBATNFα [1] | CD40L/TNFα pot. [2] | rRBACD40L [2] | Kd [3] [nM] | rRBAlit [3] | GR rRBA [3] | Kd (CD40 (Homo sapiens)) [nM] | median effective concentration (EC50) for NF-κB activation [4] | Kd (CD40) [nM] | Kd (TNF-R1) [nM] |
| --- | --- | --- | --- | --- | --- | --- | --- | --- | --- | --- | --- | --- |
| 0.02 | 0.01 | CCC(=O)O[C@]1(C(=O)CCl)[C@@H](C)C[C@H]2[C@@H]3CCC4=CC(=O)C=C[C@]4(C)[C@@]3(F)[C@@H](O)C[C@@]21C [CP, clobetasol propionate] | 13074.5 | 1.62 | 13653.4 | 0.1 | 6300.0 | – | – | – | – | – |
| 14.2 | 0.3 | C[C@]12C=CC(=O)C=C1CC[C@@H]1[C@@H]2[C@@H](O)C[C@@]2(C)[C@H]1CC[C@]2(O)C(=O)CO [PRED, prednisolone] | 20.6 | 47.49 | 632.9 | – | 19.0 | ≈ 20 % of dexamethasone | – | – | – | – |
| 0.76 | 0.43 | CC1(C)O[C@@H]2C[C@H]3[C@@H]4CCC5=CC(=O)C=C[C@]5(C)[C@@]4(F)[C@@H](O)C[C@]3(C)[C@]2(C(=O)CO)O1 [TA, triamcinolone acetonide] | 387.4 | 1.77 | 442.1 | 2.44 | 270.0 | – | – | – | – | – |
| 0.79 | 0.06 | CCOC(=O)O[C@]1(C(=O)OCCl)CC[C@H]2[C@@H]3CCC4=CC(=O)C=C[C@]4(C)[C@H]3[C@@H](O)C[C@@]21C [LE, loteprednol etabonate] | 372.6 | 13.96 | 3357.0 | 4.39 | 150.0 | – | – | – | – | – |
| 2.93 | 1.89 | C[C@@H]1C[C@H]2[C@@H]3CCC4=CC(=O)C=C[C@]4(C)[C@@]3(F)[C@@H](O)C[C@]2(C)[C@@]1(O)C(=O)CO [DEX, dexamethasone] | 100.0 | 1.55 | 100.0 | – | 100.0 | – | – | – | – | – |
| – | – | CD40L (from UniProt P29965) | – | – | – | – | – | – | 1 | – | – | – |
| – | – | CD40L: FLAG-tagged ligand used for stimulation in the cell assays (Axxora) | – | – | – | – | – | – | – | 0.041 µg/mL and ~0.04 µg/mL | ~1 | – |
| – | – | TNFα | – | – | – | – | – | – | – | 0.0027 µg/mL and ~0.003 µg/mL | – | ~0.5 |

| Compound | IC50 [1] [nM] | IC50 [2] [nM] | rRBATNFα [1] | CD40L/TNFα pot. [2] | rRBACD40L [2] | Kd [3] [nM] | rRBAlit [3] | GR rRBA [3] | Kd (CD40 (Homo sapiens)) [nM] | median effective concentration (EC50) for NF-κB activation [4] | Kd (CD40) [nM] | Kd (TNF-R1) [nM] |
| --- | --- | --- | --- | --- | --- | --- | --- | --- | --- | --- | --- | --- |
| C[C@]12CCC(=O)C=C1CC[C@@H]1[C@@H]2[C@@H](O)C[C@@]2(C)[C@H]1CC[C@]2(O)C(=O)CO [HC, hydrocortisone] | 15.5 | 0.54 | 18.9 | 28.75 | 350.3 | – | 10 | – | – | – | – | – |
| CCC(=O)OCC(=O)[C@@]1(OC(=O)CC)[C@@H](C)C[C@H]2[C@@H]3CCC4=CC(=O)C=C[C@]4(C)[C@@]3(Cl)[C@@H](O)C[C@@]21C [BDP, beclomethasone dipropionate] | 0.1 | 0.22 | 2952.7 | 0.46 | 872.2 | – | – | – | – | – | – | – |
